# pIC50: −log10 of the molar value.
# What was measured:
# [1] = organism: Homo sapiens; experiment: (§1) Selectivity ratio, ratio of inhibition of BRPF3 (unknown origin) to displacement of SGRG-K(Ac)-GG-K(Ac)-GLG-K(Ac)-GGAKRHRKV-biotin) from His6/FLAG-tagged TEV fused ATAD2 bromodomain (981 to 1121 residues) expressed in Escherichia coli BL21(DE3) cells
# [2] = target: Bromodomain-containing protein 2 (Homo sapiens, UniProt P25440, Y113A); experiment: Displacement of Alexa Fluor 647 labelled ligand from His6-tagged BRD2 BD2 (1 to 473 residues)/BD1 Y113A mutant (unknown origin) after 30 mins by TR-FRET assay
# Chain of Bromodomain-containing protein 2 (Homo sapiens, UniProt P25440, Y113A) (P25440 whole entry Y113A, the tested form may be a part): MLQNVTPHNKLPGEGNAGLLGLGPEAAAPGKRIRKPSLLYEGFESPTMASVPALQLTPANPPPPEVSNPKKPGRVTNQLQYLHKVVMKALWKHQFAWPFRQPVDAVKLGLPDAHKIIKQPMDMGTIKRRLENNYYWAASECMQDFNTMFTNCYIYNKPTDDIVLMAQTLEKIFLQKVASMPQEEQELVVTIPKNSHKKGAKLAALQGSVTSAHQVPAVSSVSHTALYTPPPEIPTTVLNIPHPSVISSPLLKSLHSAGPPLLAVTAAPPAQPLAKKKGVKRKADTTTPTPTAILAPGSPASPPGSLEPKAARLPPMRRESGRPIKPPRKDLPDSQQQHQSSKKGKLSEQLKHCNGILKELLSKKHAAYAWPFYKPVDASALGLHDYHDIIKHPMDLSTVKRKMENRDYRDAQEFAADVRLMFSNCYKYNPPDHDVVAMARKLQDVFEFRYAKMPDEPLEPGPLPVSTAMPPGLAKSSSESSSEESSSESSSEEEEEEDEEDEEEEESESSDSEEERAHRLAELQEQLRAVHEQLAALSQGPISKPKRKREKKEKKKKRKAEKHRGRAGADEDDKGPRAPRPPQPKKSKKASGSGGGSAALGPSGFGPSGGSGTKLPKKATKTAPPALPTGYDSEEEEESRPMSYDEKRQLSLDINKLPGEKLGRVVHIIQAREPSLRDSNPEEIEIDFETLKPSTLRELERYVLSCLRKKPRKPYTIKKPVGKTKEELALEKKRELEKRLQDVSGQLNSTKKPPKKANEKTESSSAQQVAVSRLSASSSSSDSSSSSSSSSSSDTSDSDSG
# Outline: (§2)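 BET selectivity by TR-FRET fluoroligand displacement. Uses tandem BET bromodomain constructs carrying a mutation in the non-assayed bromodomain.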
# [3] = target: Bromodomain testis-specific protein (Homo sapiens, UniProt Q58F21, Y309A); experiment: Displacement of Alexa Fluor 647 labelled ligand from His6/FLAG-tagged TEV fused BRDT BD1(1 to 397 residues)/BD2 Y309A mutant (unknown origin) after 30 mins by TR-FRET assay; outline: as §2
# [4] = target: T1, ATPase family AAA domain-containing protein 2 (Homo sapiens, UniProt Q6PL18); experiment: Inhibition of ATAD2 bromodomain in human HUT78 chromatin lysate after 2 hrs by bromosphere competition binding assay
# T1 sequence (Q6PL18 whole entry): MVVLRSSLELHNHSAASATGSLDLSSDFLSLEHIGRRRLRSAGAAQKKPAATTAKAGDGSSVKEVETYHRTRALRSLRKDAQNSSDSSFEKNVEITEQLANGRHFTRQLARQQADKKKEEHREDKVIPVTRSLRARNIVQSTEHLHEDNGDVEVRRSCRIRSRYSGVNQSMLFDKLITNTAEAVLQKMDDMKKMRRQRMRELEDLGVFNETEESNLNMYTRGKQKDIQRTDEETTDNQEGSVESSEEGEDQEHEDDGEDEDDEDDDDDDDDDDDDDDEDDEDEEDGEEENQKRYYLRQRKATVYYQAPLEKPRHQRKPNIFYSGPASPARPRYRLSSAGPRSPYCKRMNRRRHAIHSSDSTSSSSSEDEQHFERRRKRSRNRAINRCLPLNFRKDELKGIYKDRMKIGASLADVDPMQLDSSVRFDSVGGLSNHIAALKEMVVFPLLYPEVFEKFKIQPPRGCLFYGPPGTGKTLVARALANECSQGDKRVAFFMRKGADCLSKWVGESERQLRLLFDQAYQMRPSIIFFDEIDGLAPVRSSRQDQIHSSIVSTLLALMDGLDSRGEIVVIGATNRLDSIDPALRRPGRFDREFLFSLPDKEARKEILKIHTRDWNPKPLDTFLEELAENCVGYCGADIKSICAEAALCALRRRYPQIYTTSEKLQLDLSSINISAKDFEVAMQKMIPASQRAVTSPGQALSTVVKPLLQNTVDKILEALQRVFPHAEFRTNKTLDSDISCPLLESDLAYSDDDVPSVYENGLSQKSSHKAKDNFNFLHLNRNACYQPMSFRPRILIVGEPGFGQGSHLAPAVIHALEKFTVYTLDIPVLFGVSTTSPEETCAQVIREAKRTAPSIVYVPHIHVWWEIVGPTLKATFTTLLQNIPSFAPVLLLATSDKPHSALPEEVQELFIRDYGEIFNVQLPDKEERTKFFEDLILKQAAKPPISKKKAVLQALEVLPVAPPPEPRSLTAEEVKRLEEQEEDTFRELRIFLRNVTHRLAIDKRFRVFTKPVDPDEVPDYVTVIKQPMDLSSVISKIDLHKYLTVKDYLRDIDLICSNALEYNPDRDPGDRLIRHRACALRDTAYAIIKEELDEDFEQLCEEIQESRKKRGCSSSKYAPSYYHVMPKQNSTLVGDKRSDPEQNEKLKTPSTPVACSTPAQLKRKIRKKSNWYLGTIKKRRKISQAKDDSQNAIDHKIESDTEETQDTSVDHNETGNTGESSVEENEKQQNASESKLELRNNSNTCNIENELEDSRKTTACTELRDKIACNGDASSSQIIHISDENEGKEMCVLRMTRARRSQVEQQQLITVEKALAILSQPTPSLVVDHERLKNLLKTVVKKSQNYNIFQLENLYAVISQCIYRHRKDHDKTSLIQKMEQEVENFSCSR
# Outline: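 Bromosphere chemoproteomic assay. Measures competitive inhibition of binding of endogenous full-length ATAD2 from Hut-78 cells.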
# [5] = target: Bromodomain testis-specific protein (Homo sapiens, UniProt Q58F21, Y66A); experiment: Displacement of Alexa Fluor 647 labelled ligand from His6/FLAG-tagged TEV fused BRDT BD2(1 to 397 residues)/[…] mutant (unknown origin) after 30 mins by TR-FRET assay; outline: as §2
# [6] = organism: Homo sapiens; experiment: Selectivity ratio, ratio of inhibition of TAF1 BD2 (unknown origin) to Displacement of biotinylated H4 peptide from ATAD2B bromodomain (unknown origin) by TR-FRET assay
# [7] = target: CREB-binding protein (Homo sapiens, UniProt Q92793); experiment: Inhibition of CREBBP (unknown origin) by TR-FRET assay
# Chain of CREB-binding protein (Q92793 whole entry, the tested form may be a part): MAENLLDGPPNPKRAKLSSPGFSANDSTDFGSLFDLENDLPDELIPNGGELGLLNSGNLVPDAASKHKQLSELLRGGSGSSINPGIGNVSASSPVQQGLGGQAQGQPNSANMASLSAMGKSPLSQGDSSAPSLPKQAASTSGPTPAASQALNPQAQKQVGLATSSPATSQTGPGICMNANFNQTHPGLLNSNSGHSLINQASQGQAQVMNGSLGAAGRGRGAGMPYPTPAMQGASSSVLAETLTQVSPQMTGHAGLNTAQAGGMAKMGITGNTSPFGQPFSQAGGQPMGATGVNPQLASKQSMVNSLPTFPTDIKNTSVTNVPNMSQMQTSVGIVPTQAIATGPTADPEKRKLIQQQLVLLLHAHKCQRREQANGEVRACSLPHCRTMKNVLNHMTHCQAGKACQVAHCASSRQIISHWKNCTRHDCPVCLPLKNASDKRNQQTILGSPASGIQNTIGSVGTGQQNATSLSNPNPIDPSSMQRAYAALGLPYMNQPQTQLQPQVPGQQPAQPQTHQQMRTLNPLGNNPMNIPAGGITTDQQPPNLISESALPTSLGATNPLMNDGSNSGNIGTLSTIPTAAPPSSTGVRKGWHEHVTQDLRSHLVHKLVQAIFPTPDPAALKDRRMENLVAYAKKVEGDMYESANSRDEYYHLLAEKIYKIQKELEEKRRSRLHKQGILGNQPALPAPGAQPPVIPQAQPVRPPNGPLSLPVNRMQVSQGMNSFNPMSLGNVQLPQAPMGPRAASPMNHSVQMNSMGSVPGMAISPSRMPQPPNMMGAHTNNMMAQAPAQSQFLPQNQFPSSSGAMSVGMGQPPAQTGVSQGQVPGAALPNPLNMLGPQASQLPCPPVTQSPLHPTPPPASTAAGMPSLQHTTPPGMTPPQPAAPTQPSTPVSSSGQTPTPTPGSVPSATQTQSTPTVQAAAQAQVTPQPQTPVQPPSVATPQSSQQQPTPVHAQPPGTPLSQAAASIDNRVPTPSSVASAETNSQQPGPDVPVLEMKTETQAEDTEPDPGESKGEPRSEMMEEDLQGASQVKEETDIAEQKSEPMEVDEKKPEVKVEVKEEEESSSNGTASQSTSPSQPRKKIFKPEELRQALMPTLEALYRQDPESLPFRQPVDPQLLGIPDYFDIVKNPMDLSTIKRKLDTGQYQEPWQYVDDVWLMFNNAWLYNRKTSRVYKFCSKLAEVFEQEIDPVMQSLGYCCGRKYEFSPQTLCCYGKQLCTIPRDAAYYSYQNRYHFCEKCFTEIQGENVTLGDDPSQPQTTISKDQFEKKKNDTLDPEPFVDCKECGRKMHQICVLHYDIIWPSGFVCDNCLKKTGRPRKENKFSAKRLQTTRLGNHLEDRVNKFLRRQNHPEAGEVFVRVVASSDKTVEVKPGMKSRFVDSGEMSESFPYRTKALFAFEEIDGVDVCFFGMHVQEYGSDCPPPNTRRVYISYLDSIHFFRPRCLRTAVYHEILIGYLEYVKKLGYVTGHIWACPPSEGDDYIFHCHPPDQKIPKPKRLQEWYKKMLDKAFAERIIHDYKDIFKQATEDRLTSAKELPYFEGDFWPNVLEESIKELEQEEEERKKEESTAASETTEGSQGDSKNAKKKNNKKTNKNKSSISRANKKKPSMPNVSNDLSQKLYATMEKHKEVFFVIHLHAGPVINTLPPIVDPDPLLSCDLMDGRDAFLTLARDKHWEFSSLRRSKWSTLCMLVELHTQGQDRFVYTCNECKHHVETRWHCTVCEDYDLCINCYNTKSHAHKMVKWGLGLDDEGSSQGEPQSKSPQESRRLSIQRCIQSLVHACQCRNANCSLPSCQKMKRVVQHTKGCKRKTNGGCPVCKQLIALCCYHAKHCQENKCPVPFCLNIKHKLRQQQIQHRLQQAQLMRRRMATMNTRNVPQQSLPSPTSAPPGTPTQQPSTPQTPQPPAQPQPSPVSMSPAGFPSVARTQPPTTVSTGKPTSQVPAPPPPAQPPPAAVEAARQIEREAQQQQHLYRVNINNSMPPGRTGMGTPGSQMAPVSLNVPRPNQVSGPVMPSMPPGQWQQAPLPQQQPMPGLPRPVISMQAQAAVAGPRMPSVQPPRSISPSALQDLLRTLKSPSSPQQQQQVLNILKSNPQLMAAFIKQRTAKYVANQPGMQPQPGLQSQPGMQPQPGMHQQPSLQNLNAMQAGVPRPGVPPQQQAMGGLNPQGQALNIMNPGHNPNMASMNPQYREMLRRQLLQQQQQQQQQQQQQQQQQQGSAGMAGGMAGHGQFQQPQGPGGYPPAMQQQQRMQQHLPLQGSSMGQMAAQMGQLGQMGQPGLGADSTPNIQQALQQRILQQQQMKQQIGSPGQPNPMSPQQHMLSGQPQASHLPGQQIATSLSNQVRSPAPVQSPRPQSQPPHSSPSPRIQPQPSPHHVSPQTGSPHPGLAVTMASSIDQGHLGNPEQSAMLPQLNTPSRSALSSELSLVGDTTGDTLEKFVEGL
# [8] = organism: Homo sapiens; experiment: as §1, with “displacement” for “inhibition”, “Alexa Fluor 647 labelled ligand from His6-tagged BRD4 BD1 (1 to 477 residues)/BD2 Y390A mutant” for “BRPF3”
# [9] = target: Bromodomain-containing protein 4 (Homo sapiens, UniProt O60885, Y97A); experiment: Displacement of Alexa Fluor 647 labelled ligand from His6-tagged BRD4 BD2 (1 to 477 residues)/BD1 Y97A mutant (unknown origin) after 30 mins by TR-FRET assay; outline: as §2
# [10] = target: Bromodomain-containing protein 3 (Homo sapiens, UniProt Q15059, Y73A); experiment: Displacement of Alexa Fluor 647 labelled ligand from His6-tagged BRD3 BD2(1 to 435 residues)/BD1 Y73A mutant (unknown origin) after 30 mins by TR-FRET assay; outline: as §2
# [11] = target: Bromodomain-containing protein 2 (Homo sapiens, UniProt P25440, Y386A); experiment: Displacement of Alexa Fluor 647 labelled ligand from His6-tagged BRD2 BD1 (1 to 473 residues)/BD2 Y386A mutant (unknown origin) after 30 mins by TR-FRET assay; outline: as §2
# [12] = target: Bromodomain-containing protein 1 (Homo sapiens, UniProt O95696); experiment: Inhibition of BRPF2 (unknown origin) by TR-FRET assay
# Chain of Bromodomain-containing protein 1 (O95696 whole entry, the tested form may be a part): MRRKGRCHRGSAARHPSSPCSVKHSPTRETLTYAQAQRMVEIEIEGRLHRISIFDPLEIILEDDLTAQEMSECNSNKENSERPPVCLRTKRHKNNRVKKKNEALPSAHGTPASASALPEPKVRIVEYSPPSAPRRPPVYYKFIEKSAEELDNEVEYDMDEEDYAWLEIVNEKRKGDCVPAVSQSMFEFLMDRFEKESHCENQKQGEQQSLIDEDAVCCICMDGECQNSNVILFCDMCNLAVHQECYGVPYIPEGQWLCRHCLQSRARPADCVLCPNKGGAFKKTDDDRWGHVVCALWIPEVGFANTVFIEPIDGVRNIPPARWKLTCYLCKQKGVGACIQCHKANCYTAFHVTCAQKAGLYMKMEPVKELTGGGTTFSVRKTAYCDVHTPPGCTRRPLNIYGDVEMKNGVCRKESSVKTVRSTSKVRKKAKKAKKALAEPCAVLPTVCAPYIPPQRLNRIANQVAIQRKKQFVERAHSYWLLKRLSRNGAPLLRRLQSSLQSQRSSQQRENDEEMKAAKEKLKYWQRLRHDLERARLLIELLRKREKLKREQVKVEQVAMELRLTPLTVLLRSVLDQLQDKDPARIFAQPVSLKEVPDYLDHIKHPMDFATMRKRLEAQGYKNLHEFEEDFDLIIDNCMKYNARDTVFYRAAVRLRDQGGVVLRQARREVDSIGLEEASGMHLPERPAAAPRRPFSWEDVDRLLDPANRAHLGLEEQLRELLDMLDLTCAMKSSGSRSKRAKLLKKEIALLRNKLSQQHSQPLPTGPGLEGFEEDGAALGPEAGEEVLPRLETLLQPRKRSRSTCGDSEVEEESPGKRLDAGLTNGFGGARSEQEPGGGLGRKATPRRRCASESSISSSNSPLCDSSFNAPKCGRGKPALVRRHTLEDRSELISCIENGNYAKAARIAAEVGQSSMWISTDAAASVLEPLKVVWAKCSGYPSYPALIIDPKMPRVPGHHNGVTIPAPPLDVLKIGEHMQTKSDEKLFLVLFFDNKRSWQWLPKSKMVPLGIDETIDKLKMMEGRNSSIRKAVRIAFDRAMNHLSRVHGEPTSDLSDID
# [13] = target: ATPase family AAA domain-containing protein 2B (Homo sapiens, UniProt Q9ULI0); experiment: Displacement of biotinylated H4 peptide from ATAD2B bromodomain (unknown origin) by TR-FRET assay
# [14] = target: Bromodomain-containing protein 3 (Homo sapiens, UniProt Q15059, Y348A); experiment: Displacement of Alexa Fluor 647 labelled ligand from His6-tagged BRD3 BD1(1 to 435 residues)/BD2 Y348A mutant (unknown origin) after 30 mins by TR-FRET assay; outline: as §2
# Chain of Bromodomain-containing protein 3 (Homo sapiens, UniProt Q15059, Y348A) (Q15059 2-726 Y348A limits assumed): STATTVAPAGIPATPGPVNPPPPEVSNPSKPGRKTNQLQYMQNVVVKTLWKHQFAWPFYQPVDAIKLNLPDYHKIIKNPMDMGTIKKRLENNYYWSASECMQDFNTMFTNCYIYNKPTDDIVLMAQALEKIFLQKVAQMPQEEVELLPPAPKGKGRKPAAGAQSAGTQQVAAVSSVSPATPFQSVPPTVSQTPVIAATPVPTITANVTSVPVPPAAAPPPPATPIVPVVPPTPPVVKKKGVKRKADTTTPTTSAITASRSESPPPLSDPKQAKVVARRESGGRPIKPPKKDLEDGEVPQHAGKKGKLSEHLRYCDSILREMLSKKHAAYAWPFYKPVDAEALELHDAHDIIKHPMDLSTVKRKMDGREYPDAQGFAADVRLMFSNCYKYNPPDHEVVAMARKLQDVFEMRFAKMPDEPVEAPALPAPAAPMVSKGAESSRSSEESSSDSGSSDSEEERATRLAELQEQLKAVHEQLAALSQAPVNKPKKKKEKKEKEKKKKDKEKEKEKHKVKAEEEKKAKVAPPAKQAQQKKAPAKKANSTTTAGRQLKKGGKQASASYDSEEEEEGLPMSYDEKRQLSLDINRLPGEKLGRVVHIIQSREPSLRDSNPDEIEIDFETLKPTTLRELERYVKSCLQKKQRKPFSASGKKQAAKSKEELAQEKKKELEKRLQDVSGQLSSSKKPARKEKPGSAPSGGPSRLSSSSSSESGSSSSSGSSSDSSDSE
compound,measurement,setting,value
CC1(C2CC2)NC(=O)N(CC(=O)Nc2ccc(Br)c(S(=O)(=O)N3CCCCC3)c2)C1=O (racemic),Selectivity ratio,[1],> 10
same,pIC50,[2],4.70
same,pIC50,[3],4.60
same,pIC50,[4],5.40
same,pIC50,[5],4.80
same,Selectivity ratio,[6],> 10
same,pIC50,[7],< 4.00
same,Selectivity ratio,[8],> 100
same,pIC50,[9],4.70
same,pIC50,[10],4.50
same,pIC50,[11],< 4.30
same,pIC50,[12],4.90
same,pIC50,[13],6.30
same,pIC50,[14],< 4.30

# — ChEMBL document CHEMBL4311956, “A Qualified Success: Discovery of a New Series of ATAD2 Bromodomain Inhibitors with a Novel Binding Mode Using High-Throughput Screening and Hit Qualification” (J Med Chem, 2019)
